From PubChem BioAssay AID1296 (Columbia University Molecular Screening Center, 2008)
Hit rate of the full screen: of about 130,000 compounds, about 1,000 (0.77%) were called active. Roughly 1% stayed inconclusive and do not appear here.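 Rule for the calls: active = activation at 2 µM above a set limit, confirmed on inspection of the cell images; inconclusive = above the set limit but not confirmed on image inspection; inactive = the rest.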 For the sample, actives were picked, then their nearest neighbours and some compounds at random.

Assay: activators of insulin promoter-driven GFP, primary screen, imaging, TRM-6 cells, eGFP reporter, cell count (AID 1296);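 for activation: share of cells whose green reporter signal exceeds an intensity cutoff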;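 for normalized cell count: cells counted after 48 h compound exposure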
Conditions: at 2 µM; activation: stronger effect = higher value, plate-scaled: unstimulated 0, stimulated control 100; normalized cell count: measured here: cell count (toxicity)
Procedure, shortened: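 System – human fetal islet-derived TRM-6 cells with tamoxifen-inducible insulin promoter–eGFP reporter · Amount – 1,000 cells per well · Schedule – overnight tamoxifen, then two-day compound incubation at 37 °C · Detection – high-content imaging of fixed cells with Hoechst nuclear stain · Read-out – percent cells above green-intensity threshold, converted to percent activation versus plate controls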

Row | Compound | activation | normalized cell count [%]
1 | COc1ccc(S(=O)(=O)N2CCC(C(=O)N3CCc4ccccc4C3)CC2)cc1OC | 8.7% (inactive) | 157
2 | CS(=O)(=O)N(CC(=O)Nc1ccc(Cl)c(Cl)c1)C1CCCCC1 | 5.71% (inactive) | 124
3 | O=C(COC(=O)c1cc(S(=O)(=O)N2CCCCC2)ccc1Cl)NCc1ccco1 | -5.56% (inactive) | 260
4 | Cc1nnc(SCc2cccc(Cl)c2)n(N)c1=O | 508% (active) | 36.8
5 | Cc1cc(C(=O)OCC(=O)Nc2nnc(C(C)C)s2)c2ccccc2n1 | 0% (inactive) | 93.8
6 | Cc1nnc(SCC(=O)N2CCOCC2)[nH]c1=O | 0% (inactive) | 145
7 | CCCC1NC(=S)NC(C)=C1C(C)=O (stereo not given) | 7.14% (inactive) | 103
8 | COc1ccc(N(C(=O)c2ccc(C)cc2)S(=O)(=O)c2cccs2)cc1 | 3.85% (inactive) | 171
9 | CCC(C)NC(=O)c1nn(C)c(=O)c2ccccc12 (stereo not given) | -5.56% (inactive) | 169
10 | Cc1c(C(=O)N2CCOCC2)[nH]c2ccc(OCc3ccccc3)cc12 | 104% (active) | 126
11 | O=C(CN1C(=O)CCC1=O)Nc1ccc(S(=O)(=O)N2CCOCC2)cc1 | -10% (inactive) | 72.6
12 | CCS(=O)(=O)c1ccc2oc(SCC(=O)N3c4ccccc4CC3C)nc2c1 (stereo not given) | 457% (active) | 101
13 | Cc1ccc(C(=O)N/C(=C/c2cccs2)C(=O)N2CCCCC2)cc1 | 0% (inactive) | 111
14 | O=C1OC(NC(=O)c2ccccc2)C(N2CCOCC2)=C1Cl (stereo not given) | 162% (active) | 118
15 | CS(=O)(=O)N(Cc1ccccc1)c1ccc(C(=O)NN=C2CCCCCC2)cc1 | -6.9% (inactive) | 150
16 | Cc1[nH]c2ccccc2c1SCC(=O)Nc1nccs1 | 5.56% (inactive) | 140
17 | COc1ccc(-c2nc(-c3ccccc3)no2)c(OC)c1 | 0% (inactive) | 103
18 | Cc1cccc(N(C(=O)Cc2cccs2)C(C(=O)NCc2ccco2)c2ccncc2)c1 (stereo not given) | 107% (inactive) | 58.7
19 | O=C(Nc1ccccc1N1CCCCC1)c1cccc(F)c1 | 5.71% (inactive) | 92.9
20 | Cc1ccc(/C=N/NC(=O)Cn2ccc(C(F)(F)F)n2)o1 | 8.33% (inactive) | 128
21 | O=C(CSc1nnc(-c2c[nH]c3ccccc23)o1)c1ccccc1 | 0% (inactive) | 133
22 | CC(C)CNC(=S)Nc1ccc(F)cc1 | -6.9% (inactive) | 136
23 | Cc1ccc(-n2c(Cc3cccs3)nnc2SCC(=O)OC(C)C)cc1 | -7.69% (inactive) | 48
24 | Cc1cccc(NC(=O)COc2ccccc2C)n1 | 406% (active) | 56.6
25 | CCC(C)(C(=O)NC1CCCCC1)N(C)C(=O)c1ccc2c(c1)OCO2 (stereo not given) | 8.57% (inactive) | 95.1
26 | CC1(C)CC(=O)C(N=Nc2ccc(S(=O)(=O)N3CCCCCC3)cc2)=C(O)C1 | 0% (inactive) | 78.9
27 | CCN(CC(=O)Nc1ccc(Cl)c(S(=O)(=O)N(C)C)c1)Cc1nc2ccccc2c(=O)[nH]1 | 8.33% (inactive) | 83.9
28 | Cc1cccc(NC(=O)C2CC(=O)OC23CCCC3)c1 (stereo not given) | 7.14% (inactive) | 75.4

Row | Compound | activation | normalized cell count [%]
29 | CC1(C)C2CC=C(/C=N/NC(=O)c3ccc(Cl)cc3)C1C2 (stereo not given) | -3.33% (inactive) | 104
30 | Cc1cccc(C(=O)Nc2ccc(C(=O)/C=C/c3cccs3)cc2)c1 | 9.3% (inactive) | 81.7
31 | COc1cc(NC(=O)Nc2ccc(C)cc2)cc([N+](=O)[O-])c1 | -6.45% (inactive) | 133
32 | CC(NC(=O)Nc1ccc2c(c1)OCO2)c1ccncc1 (stereo not given) | -5.26% (inactive) | 112
33 | COc1ccc(C)cc1Nc1nc(-c2c(C)[nH]c3ccccc23)cs1 | -3.7% (inactive) | 68.8
34 | COCCNC(=S)c1ccc(OC)cc1 | 433% (active) | 62.5
35 | CC(C)C(C)(C#N)NC(=O)CSc1nncn1-c1ccccc1 (stereo not given) | -7.14% (inactive) | 91.1
36 | CCN1/C(=C/c2ccc3ccc(C)cc3[n+]2CC)Sc2ccccc21 | 567% (active) | 10.5
37 | COC(=O)c1ccc(COC(=O)c2c(C)nn(Cc3ccccc3Cl)c2Cl)o1 | 5.26% (inactive) | 164
38 | Cc1nn(C)c(Oc2ccccc2)c1[N+](=O)[O-] | 7.04% (inactive) | 55.2
39 | CCCC(=O)NC(Nc1ccccc1OC)C(Cl)(Cl)Cl (stereo not given) | -4.35% (inactive) | 88
40 | CCNC(=S)N(CCc1c(C)[nH]c2ccc(C)cc12)Cc1ccco1 | 340% (active) | 55.7
41 | COC(=O)c1ccc(CSc2ccccc2C)o1 | 230% (active) | 122
42 | COC(=O)Cc1c(O)ccn(Cc2cccc(C(F)(F)F)c2)c1=O | 2.86% (inactive) | 159
43 | CC(CC(=O)O)C(=O)c1ccc(Cl)c([N+](=O)[O-])c1 (stereo not given) | 6.67% (inactive) | 136
44 | COc1cc(NS(=O)(=O)c2ccc(N=Cc3c(C)[nH]n(-c4ccccc4)c3=O)cc2)nc(OC)n1 | 3.7% (inactive) | 98.8
45 | O=C(NCc1ccco1)c1nn2cccnc2c1Cl | 0% (inactive) | 126
46 | CCN1CCN(C(C(=O)NC2CCCC2)c2cc3c(cc2[N+](=O)[O-])OCO3)CC1 (stereo not given) | 6.67% (inactive) | 84.9
47 | CCCn1c(=S)[nH]c2ccc(C(F)(F)F)cc21 | 205% (active) | 78
48 | Cc1ccc(C2CC2C(=O)NN)cc1 (stereo not given) | 0% (inactive) | 90.7
49 | Cc1cs/c(=N\N=C\c2ccc(O)cc2)n1Cc1ccco1 | -7.69% (inactive) | 109
50 | C=CCc1cccc2cc(C(=O)OCC)c(=O)oc12 | 7.14% (inactive) | 70.6
51 | CCn1c(Cc2cccs2)nnc1SCC(=O)c1ccc(C)cc1 | 433% (active) | 93.9
52 | Cc1ccc(O)c(-c2cc(C(=O)NCc3ccccc3)[nH]n2)c1 | -7.14% (inactive) | 81.6
53 | N#C/C(=C\c1ccc(N2CCOCC2)o1)C(=O)N1CCOCC1 | 7.41% (inactive) | 99.1
54 | CCOC(=O)c1c(NC(=O)c2ccc(Br)o2)sc2c1CCCC2 | -3.7% (inactive) | 119
55 | C/C(=N\NC(=O)c1ccc(NS(=O)(=O)c2cccs2)cc1)c1ccc2ccccc2c1 | 157% (inactive) | 72.7
